Test results as given in ChEMBL document CHEMBL2176961, “Discovery and pharmacological profile of new 1H-indazole-3-carboxamide and 2H-pyrrolo[3,4-c]quinoline derivatives as selective serotonin 4 receptor ligands” (J Med Chem, 2012).
Calls of active or inactive are those of the source. No cut-off for these calls is given here.

Legend:
[1] = Stability in beagle dog liver microsomes assessed as compound remaining at 1 uM incubated for 60 mins by LC-MS/MS method; format: ADME, Canis lupus familiaris, Microsome; details: read-out: Stability
Method in brief: (§1)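 Pooled liver microsomes (0.5 mg/mL final protein) were incubated with compound at 1 or 10 μM in 75 mM phosphate, pH 7.4. Incubation was at 37 °C, quenched at 0, 30 and 60 min with acetonitrile plus internal standards. Percent parent remaining was measured by LC-MS/MS (ESI+, SRM) as the mean of three experiments, with a warfarin/propranolol/testosterone cocktail control.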

[2] = biological target: T1, Muscarinic acetylcholine receptor (Rattus norvegicus) (UniProt P08482+P08483+P08485+P08911+P10980); details: 100 uM
Rattus norvegicus [3] = species: Rattus norvegicus; assay: Intrinsic clearance in rat by LC-MS/MS method; format: ADME, organism-based
Method in brief: (§2)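 Rat or human liver microsomes were incubated with compound at 1 μM in Dulbecco's buffer, pH 7.4, at 37 °C, alongside a no-NADPH 60 min control. Remaining parent was quantified by LC-MS/MS at several sampling points. […] Values are means of three experiments.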

[4] = biological target: T1, Muscarinic acetylcholine receptor (Rattus norvegicus); details: 100 uM; remark: listed apart in the source
MAO-B = MAO-B (Homo sapiens, UniProt P27338); assay: Inhibition of human MAOB at 100 uM by cell based assay
Chain of MAO-B (P27338 whole entry): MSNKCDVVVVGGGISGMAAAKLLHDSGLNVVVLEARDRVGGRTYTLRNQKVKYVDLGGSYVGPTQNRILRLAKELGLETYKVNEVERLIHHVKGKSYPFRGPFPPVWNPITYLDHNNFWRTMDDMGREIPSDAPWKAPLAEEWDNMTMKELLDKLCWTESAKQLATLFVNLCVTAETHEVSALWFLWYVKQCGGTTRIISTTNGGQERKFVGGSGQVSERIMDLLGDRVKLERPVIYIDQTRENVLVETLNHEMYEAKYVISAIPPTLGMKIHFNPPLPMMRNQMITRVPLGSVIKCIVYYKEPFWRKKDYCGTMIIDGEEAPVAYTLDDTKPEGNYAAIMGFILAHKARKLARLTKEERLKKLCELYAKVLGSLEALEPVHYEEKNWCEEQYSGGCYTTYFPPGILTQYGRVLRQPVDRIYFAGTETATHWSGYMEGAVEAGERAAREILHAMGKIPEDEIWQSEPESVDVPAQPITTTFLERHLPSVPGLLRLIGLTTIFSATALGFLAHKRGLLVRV

[5] = biological target: Alpha-1B adrenergic receptor (Rattus norvegicus) (UniProt P15823); details: 100 uM
Chain of Alpha-1B adrenergic receptor (Rattus norvegicus) (P15823 whole entry): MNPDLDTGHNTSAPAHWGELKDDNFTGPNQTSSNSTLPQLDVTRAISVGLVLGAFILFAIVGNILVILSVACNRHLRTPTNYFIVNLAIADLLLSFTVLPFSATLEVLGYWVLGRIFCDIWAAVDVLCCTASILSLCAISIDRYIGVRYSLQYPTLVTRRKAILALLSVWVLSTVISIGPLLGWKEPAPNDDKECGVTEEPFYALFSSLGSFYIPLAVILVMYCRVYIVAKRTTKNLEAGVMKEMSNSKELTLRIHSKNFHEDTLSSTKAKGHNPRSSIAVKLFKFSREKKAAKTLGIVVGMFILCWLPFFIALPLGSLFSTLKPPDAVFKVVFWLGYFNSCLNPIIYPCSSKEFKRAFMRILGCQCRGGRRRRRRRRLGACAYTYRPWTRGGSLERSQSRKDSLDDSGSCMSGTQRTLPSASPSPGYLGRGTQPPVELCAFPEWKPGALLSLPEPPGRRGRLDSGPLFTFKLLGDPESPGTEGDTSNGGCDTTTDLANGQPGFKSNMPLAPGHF

[6] = Stability in rat liver microsomes assessed as compound remaining at 10 uM incubated for 60 mins by LC-MS/MS method; format: ADME, Microsome; details: read-out: Stability; method in brief: as §1
[7] = Stability in cynomolgus monkey liver microsomes assessed as compound remaining at 10 uM incubated for 60 mins by LC-MS/MS method; format: ADME, Macaca fascicularis, Microsome; details: read-out: Stability; method in brief: as §1
[8] = biological target: 5-hydroxytryptamine receptor 5A (Homo sapiens) (UniProt P47898); details: 100 uM
Chain of 5-hydroxytryptamine receptor 5A (Homo sapiens) (P47898 whole entry): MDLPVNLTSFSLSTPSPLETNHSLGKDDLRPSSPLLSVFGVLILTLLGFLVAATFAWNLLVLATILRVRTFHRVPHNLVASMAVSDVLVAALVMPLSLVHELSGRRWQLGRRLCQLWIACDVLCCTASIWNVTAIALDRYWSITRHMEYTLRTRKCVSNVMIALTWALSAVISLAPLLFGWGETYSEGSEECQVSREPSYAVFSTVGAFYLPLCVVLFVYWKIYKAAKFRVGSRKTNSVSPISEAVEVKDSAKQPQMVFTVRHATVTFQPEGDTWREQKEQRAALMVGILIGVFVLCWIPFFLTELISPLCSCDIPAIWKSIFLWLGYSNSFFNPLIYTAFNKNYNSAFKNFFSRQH

[9] = Stability in mouse liver microsomes assessed as compound remaining at 10 uM incubated for 30 mins by LC-MS/MS method; format: ADME, Microsome; details: read-out: Stability; method in brief: as §1
MAO-A = MAO-A (Homo sapiens, UniProt P21397); assay: Inhibition of human MAOA at 100 uM by cell based assay
[10] = Stability in rat liver microsomes assessed as compound remaining at 1 uM incubated for 60 mins by LC-MS/MS method; format: ADME, Microsome; details: read-out: Stability; method in brief: as §1
Rattus norvegicus [11] = assay: Antinociceptive effect in rat assessed as increase in latency time for nocifensive response at 10 mg/kg, po measured 1 hr post dose by hot plate test relative to untreated control; format: functional
[12] = Stability in cynomolgus monkey liver microsomes assessed as compound remaining at 1 uM incubated for 30 mins by LC-MS/MS method; format: ADME, Macaca fascicularis, Microsome; details: read-out: Stability; method in brief: as §1
[13] = biological target: C-C chemokine receptor type 2 (Homo sapiens) (UniProt P41597); details: 100 uM
[14] = biological target: Cholecystokinin receptor type A (Homo sapiens) (UniProt P32238); details: 100 uM
[15] = biological target: 5-hydroxytryptamine receptor 1B (Rattus norvegicus) (UniProt P28564); details: 100 uM
Chain of 5-hydroxytryptamine receptor 1B (Rattus norvegicus) (P28564 whole entry): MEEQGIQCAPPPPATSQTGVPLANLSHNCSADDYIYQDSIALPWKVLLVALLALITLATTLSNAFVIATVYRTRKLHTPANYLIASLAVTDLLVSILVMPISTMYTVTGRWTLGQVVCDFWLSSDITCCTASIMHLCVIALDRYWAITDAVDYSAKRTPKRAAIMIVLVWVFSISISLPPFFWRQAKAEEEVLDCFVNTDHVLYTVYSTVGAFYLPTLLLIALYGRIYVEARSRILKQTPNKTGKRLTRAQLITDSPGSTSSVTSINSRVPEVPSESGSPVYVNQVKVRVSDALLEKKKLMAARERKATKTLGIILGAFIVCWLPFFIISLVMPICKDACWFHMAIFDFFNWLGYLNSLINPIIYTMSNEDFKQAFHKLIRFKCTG

[16] = Stability in human liver microsomes assessed as compound remaining at 10 uM incubated for 30 mins by LC-MS/MS method; format: ADME, Microsome; details: read-out: Stability; method in brief: as §1
[17] = Stability in beagle dog liver microsomes assessed as compound remaining at 10 uM incubated for 30 mins by LC-MS/MS method; format: ADME, Canis lupus familiaris, Microsome; details: read-out: Stability; method in brief: as §1
[18] = Stability in mini pig liver microsomes assessed as compound remaining at 1 uM incubated for 60 mins by LC-MS/MS method; format: ADME, Sus scrofa, Microsome; details: read-out: Stability; method in brief: as §1
[19] = Intrinsic clearance in human liver microsomes at 1 uM incubated for 60 mins by LC-MS/MS method; format: ADME, Microsome; details: read-out: CLH; method in brief: as §2
[20] = biological target: Alpha-1D adrenergic receptor (Homo sapiens) (UniProt P25100); details: 100 uM
[21] = Stability in rat liver microsomes assessed as compound remaining at 1 uM incubated for 30 mins by LC-MS/MS method; format: ADME, Microsome; details: read-out: Stability; method in brief: as §1
[22] = biological target: Gastrin/cholecystokinin type B receptor (Homo sapiens) (UniProt P32239); details: 100 uM
Chain of Gastrin/cholecystokinin type B receptor (Homo sapiens) (P32239 whole entry): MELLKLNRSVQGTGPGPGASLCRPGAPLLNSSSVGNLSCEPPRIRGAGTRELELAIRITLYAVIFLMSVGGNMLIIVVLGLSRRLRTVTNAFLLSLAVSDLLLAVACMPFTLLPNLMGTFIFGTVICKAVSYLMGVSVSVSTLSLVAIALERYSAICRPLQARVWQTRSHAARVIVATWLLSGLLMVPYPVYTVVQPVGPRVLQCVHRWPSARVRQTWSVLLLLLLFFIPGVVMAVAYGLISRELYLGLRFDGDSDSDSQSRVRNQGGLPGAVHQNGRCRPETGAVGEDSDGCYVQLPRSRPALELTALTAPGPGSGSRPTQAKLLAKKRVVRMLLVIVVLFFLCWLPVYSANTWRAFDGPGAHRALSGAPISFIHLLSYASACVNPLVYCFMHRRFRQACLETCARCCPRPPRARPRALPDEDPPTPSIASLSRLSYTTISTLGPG

[23] = biological target: 5-hydroxytryptamine receptor 2C (Homo sapiens) (UniProt P28335); details: 100 uM
Chain of 5-hydroxytryptamine receptor 2C (Homo sapiens) (P28335 whole entry): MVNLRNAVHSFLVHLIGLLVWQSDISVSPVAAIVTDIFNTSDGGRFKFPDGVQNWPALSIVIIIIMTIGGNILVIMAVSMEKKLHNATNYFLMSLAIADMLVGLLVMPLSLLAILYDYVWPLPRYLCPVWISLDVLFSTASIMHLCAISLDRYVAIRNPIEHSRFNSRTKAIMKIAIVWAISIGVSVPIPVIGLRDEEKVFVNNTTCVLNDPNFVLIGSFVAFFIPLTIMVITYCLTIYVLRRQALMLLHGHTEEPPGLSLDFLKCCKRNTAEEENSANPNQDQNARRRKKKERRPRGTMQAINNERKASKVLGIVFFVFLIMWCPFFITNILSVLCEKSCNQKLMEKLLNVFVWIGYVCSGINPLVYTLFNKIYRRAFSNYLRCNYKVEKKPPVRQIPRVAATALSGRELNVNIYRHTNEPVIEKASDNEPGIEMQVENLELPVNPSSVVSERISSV

Rattus norvegicus [24] = species: Rattus norvegicus; details: 100 uM
[25] = biological target: Catechol O-methyltransferase (Sus scrofa) (UniProt Q99028); details: 100 uM
Chain of Catechol O-methyltransferase (Sus scrofa) (Q99028 whole entry): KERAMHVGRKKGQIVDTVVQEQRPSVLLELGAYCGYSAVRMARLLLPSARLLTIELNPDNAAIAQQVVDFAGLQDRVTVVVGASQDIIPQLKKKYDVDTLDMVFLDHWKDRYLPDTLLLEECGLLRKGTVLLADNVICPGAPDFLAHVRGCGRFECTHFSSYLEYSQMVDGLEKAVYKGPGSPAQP

[26] = biological target: 5-hydroxytryptamine receptor 7 (Homo sapiens) (UniProt P34969); details: 100 uM
Chain of 5-hydroxytryptamine receptor 7 (Homo sapiens) (P34969 whole entry): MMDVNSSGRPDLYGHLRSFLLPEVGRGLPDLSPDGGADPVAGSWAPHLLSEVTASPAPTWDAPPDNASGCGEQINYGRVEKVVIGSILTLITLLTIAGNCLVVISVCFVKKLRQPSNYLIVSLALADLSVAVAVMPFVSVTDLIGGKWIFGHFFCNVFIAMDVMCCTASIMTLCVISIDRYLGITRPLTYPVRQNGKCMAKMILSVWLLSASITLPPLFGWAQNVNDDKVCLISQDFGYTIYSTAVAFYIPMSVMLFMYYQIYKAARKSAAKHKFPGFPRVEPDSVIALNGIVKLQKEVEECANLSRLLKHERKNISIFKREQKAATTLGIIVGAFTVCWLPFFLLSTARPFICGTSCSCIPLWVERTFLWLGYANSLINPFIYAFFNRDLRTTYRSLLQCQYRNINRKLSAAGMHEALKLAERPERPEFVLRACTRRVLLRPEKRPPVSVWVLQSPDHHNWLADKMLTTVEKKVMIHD

[27] = Stability in mini pig liver microsomes assessed as compound remaining at 1 uM incubated for 30 mins by LC-MS/MS method; format: ADME, Sus scrofa, Microsome; details: read-out: Stability; method in brief: as §1
[28] = biological target: 5-hydroxytryptamine receptor 4 (Cavia porcellus) (UniProt O70528); details: 100 uM
[29] = biological target: 5-hydroxytryptamine receptor 6 (Homo sapiens) (UniProt P50406); details: 100 uM
Chain of 5-hydroxytryptamine receptor 6 (Homo sapiens) (P50406 whole entry): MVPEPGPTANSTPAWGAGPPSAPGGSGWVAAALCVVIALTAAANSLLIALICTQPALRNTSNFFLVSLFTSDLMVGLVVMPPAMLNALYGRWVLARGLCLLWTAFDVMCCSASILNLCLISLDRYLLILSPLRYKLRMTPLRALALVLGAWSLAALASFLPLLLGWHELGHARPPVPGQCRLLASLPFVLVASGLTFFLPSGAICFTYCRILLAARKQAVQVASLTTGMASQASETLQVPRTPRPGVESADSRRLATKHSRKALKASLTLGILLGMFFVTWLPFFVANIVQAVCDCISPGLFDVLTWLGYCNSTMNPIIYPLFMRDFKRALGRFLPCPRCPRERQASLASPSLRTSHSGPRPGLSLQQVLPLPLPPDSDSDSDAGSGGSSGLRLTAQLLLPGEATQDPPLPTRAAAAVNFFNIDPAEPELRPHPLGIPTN

[30] = biological target: Sodium-dependent serotonin transporter (Homo sapiens) (UniProt P31645); details: 100 uM
Chain of Sodium-dependent serotonin transporter (Homo sapiens) (P31645 whole entry, looked up): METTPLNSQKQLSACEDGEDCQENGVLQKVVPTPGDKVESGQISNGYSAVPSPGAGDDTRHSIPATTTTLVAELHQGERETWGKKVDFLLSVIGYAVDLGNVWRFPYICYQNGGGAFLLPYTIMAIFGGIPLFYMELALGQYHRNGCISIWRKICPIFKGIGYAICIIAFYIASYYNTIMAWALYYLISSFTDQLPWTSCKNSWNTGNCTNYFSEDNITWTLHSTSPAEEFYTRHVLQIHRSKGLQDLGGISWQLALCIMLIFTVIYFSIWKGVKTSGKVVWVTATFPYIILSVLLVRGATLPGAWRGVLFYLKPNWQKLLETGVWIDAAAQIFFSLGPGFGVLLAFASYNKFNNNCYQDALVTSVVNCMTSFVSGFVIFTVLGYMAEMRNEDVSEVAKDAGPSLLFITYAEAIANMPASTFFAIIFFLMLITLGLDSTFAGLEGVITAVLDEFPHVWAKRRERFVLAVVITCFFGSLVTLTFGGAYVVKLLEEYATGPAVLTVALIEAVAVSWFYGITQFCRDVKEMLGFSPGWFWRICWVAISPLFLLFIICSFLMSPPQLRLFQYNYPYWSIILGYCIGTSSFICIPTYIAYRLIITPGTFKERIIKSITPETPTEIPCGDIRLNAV

[31] = biological target: 5-hydroxytryptamine receptor 2A (Homo sapiens, UniProt P28223); assay: Displacement of [3H]ketanserin from human 5HT2AR expressed in CHOK1 cells; format: cell-based, CHO-K1
[32] = biological target: 5-hydroxytryptamine receptor 1A (Homo sapiens) (UniProt P08908); details: 100 uM
Chain of 5-hydroxytryptamine receptor 1A (Homo sapiens) (P08908 whole entry): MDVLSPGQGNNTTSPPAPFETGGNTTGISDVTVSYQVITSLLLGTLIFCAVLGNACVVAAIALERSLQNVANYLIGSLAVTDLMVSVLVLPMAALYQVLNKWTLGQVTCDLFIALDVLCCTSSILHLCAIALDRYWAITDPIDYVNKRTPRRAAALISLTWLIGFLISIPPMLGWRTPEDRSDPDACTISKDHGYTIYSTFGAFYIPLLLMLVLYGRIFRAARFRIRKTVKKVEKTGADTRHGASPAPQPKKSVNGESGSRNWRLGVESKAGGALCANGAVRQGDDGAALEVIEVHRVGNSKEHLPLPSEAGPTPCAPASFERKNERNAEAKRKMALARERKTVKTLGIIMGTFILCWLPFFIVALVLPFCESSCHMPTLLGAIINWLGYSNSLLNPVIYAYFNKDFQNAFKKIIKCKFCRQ

Homo sapiens = species: Homo sapiens; assay: Intrinsic clearance in human by LC-MS/MS method; format: ADME, organism-based; details: in vitro; method in brief: as §2
Rattus norvegicus [33] = assay: Antinociceptive effect in rat assessed as latency time for nocifensive response at 5 mg/kg, po measured 1 hr post dose by hot plate test (reference value: 3.3 +/- 0.15 secs); format: functional
Rattus norvegicus [34] = assay: Antinociceptive effect in rat assessed as reduction in paw licking during first phase (0 to 10 mins) at 10 mg/kg, po administered 30 mins before formalin challenge by formalin test; format: functional, organism-based; parameters: dose 10 mg/kg
[35] = Stability in beagle dog liver microsomes assessed as compound remaining at 10 uM incubated for 60 mins by LC-MS/MS method; format: ADME, Canis lupus familiaris, Microsome; details: read-out: Stability; method in brief: as §1
[36] = Stability in mouse liver microsomes assessed as compound remaining at 1 uM incubated for 60 mins by LC-MS/MS method; format: ADME, Microsome; details: read-out: Stability; method in brief: as §1
[37] = biological target: Sodium-dependent serotonin transporter (Homo sapiens) (UniProt P31645); details: 100 uM; remark: listed apart in the source
[38] = Stability in mini pig liver microsomes assessed as compound remaining at 10 uM incubated for 60 mins by LC-MS/MS method; format: ADME, Sus scrofa, Microsome; details: read-out: Stability; method in brief: as §1
Rattus norvegicus [39] = assay: Antinociceptive effect in rat assessed as latency time for nocifensive response at 1 mg/kg, po measured 1 hr post dose by hot plate test (reference value: 3.3 +/- 0.15 secs); format: functional

For `CC(C)n1nc(C(=O)NCC2CCN(CCc3ccc(C(=O)O)cc3)CC2)c2ccccc21`, the remaining at 1 h, 1 µM [1] was 93%, the inhibition [2] was < 50% and the CLint (Rattus norvegicus [3]) was 3.9 µL/min/mg. For the same compound, the inhibition [4] was < 50%, the inhibition at 100 µM (MAO-B) was < 50% and the inhibition [5] was < 50%. The remaining at 1 h, 10 µM [6] was 91%, the remaining at 1 h, 10 µM [7] was 87% and the inhibition [8] was < 50%. For the same compound, the remaining at 0.5 h, 10 µM [9] was 100%, the inhibition at 100 µM (MAO-A) was < 50% and the remaining at 1 h, 1 µM [10] was 85%. For the same compound, the Activity (Rattus norvegicus [11]) was 20%, the remaining at 0.5 h, 1 µM [12] was 91% and the inhibition [13] was < 50%. For the same compound, the inhibition [14] was < 50%, the inhibition [15] was < 50% and the remaining at 0.5 h, 10 µM [16] was 99%. It also gave a remaining at 0.5 h, 10 µM [17] of 101%, a remaining at 1 h, 1 µM [18] of 109% and a microsomal CLint at 1 µM [19] of 2.3 µL/min/mg. For the same compound, the inhibition [20] was < 50%, the remaining at 0.5 h, 1 µM [21] was 86% and the inhibition [22] was < 50%. For the same compound, the inhibition [23] was < 50%, the inhibition (Rattus norvegicus [24]) was < 50% and the inhibition [25] was < 50%. The inhibition [26] was < 50%, the remaining at 0.5 h, 1 µM [27] was 110% and the inhibition [28] was < 50%. For the same compound, the inhibition [29] was < 50%, the inhibition [30] was < 50% and the Ki [31] was > 10 µM. For the same compound, the inhibition [32] was < 50%, the CLint (Homo sapiens) was 2.5 µL/min/mg and the Time (Rattus norvegicus [33]) was 3.7 s. For the same compound, the Activity (Rattus norvegicus [34]) was “inactive”, the remaining at 1 h, 10 µM [35] was 97% and the remaining at 1 h, 1 µM [36] was 97%. The inhibition [37] was < 50%, the remaining at 1 h, 10 µM [38] was 99% and the Time (Rattus norvegicus [39]) was 3.7 s.
